Bioassay records deposited in PubChem BioAssay by several laboratories.
A selection: hits, their analogues and other compounds. The true share with any hit is near 3.4%.
MEKK2 mut-MEK5 = signal of MEK5 binding to mutant human MEKK2 PB1 domain | percent response, % at 10 µM | hit rate 0.35% among 290,000 | bead flow cytometry, Alexa488-MEK5 binding to MEKK2 mutant | AID 1530; in the data active = percent response above about 24%, passing the limit was not always enough
IMP-1 inh = inhibitors of Pseudomonas aeruginosa IMP-1 metallo-beta-lactamase | purified IMP-1, nitrocefin hydrolysis, epi-absorbance fluorescence | inhibition, % at 5.6 µM | hit rate 0.45% among 290,000 | AID 1556;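 active = inhibition above the mean plus 3 SD of all compounds in the same screening run, cut at about 4.5% in these data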;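 also: 0% = IMP-1 with DMSO and 100% = DMSO wells lacking enzyme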
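System: Purified IMP-1 | Read-out basis: Percent enzyme inhibition | Controls: IMP-1 with DMSO as 0%, enzyme-free DMSO as 100% | Replicates: One well per compound | Doses: 5.6 µM nominal single concentration | Detection: Epi-absorbance fluorescence, 480 nm excitation, 530 nm emission | Incubation: 25 °C, 15 min preincubation, 25 min reaction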
VIM-2 inhibitor = inhibitors of Pseudomonas aeruginosa VIM-2 metallo-beta-lactamase; AID 1527; purified VIM-2, nitrocefin hydrolysis, epi-absorbance fluorescence; hit rate 0.89% among 290,000; inhibition, % at 5.6 µM;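 active = inhibition above the mean of all tested compounds plus 3 SD, cutoff set per screening run, cut at about 7.5% in these data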;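 also: red hydrolysis product quenches plate fluorescence so inhibitors raise well fluorescence; 0% = enzyme with DMSO and 100% = DMSO without enzyme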
MEKK2wt PB1 HTS = raises or lowers MEK5 binding to wildtype human MEKK2 PB1 domain | Q9Y2U5 | bead flow cytometry, Alexa488-MEK5 binding to MEKK2 WT; actives lie on both sides | binding response (% of control), % at 10 µM | hit rate 1.1% among 290,000 | AID 1531; in the data active = binding response below about 67% or above about 130%
MEKK3 PB1 HTS = MEKK3-MEK5 PB1 interaction, increase or decrease | binding response (% of control), % at 10 µM | bead-based flow cytometry, Alexa488-MEK5 binding to MEKK3; actives lie on both sides; 0 = blocked by unlabeled MEK5, 100 = vehicle | hit rate 1.4% among 290,000;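 active = binding response more than 3 SD above or below the average of its plate-row segment, actives on both sides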;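 also: Alexa488 bead fluorescence after subtracting the streptavidin-only scavenger bead signal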
Target sequence (Q99759 whole entry, looked up): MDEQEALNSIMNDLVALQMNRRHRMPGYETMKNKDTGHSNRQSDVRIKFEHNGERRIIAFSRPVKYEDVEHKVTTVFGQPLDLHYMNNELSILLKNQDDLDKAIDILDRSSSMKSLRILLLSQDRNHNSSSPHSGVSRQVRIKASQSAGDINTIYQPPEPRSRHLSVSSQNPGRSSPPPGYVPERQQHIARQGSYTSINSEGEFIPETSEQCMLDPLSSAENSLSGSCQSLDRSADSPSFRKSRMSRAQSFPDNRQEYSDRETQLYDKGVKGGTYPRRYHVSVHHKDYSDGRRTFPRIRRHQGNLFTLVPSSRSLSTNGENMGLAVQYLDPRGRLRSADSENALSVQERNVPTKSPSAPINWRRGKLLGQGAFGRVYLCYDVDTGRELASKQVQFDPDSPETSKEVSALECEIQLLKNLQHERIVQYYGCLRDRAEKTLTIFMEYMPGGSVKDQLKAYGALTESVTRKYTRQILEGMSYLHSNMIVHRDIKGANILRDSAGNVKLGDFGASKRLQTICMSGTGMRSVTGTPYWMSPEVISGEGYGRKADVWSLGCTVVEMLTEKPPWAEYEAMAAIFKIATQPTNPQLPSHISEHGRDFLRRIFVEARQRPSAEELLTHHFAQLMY
MEKK2wt confirm = raises or lowers MEK5 binding to wildtype human MEKK2, retest | binding response (% of control), % at 10 µM | hit rate 2.4% among 5,900 | bead flow cytometry, Alexa488-MEK5 binding to MEKK2 WT; actives lie on both sides | shares compounds with MEKK3 PB1 HTS; in the data active = binding response below about 16% or above about 210%; inactive = in between
MEKK2mut confirm = signal of MEK5 binding to mutant human MEKK2, retest. shares compounds with MEKK3 PB1 HTS. percent response, % at 10 µM. AID 1893. bead flow cytometry, Alexa488-MEK5 binding to MEKK2 mutant. hit rate 2% among 5,900; in the data active = percent response mostly above about 71%, no sharp cut-off; inactive = mostly below about 38%;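 also: higher means compound restores mutant binding toward wildtype level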
MEKK3-MEK5 inh = confirmation of inhibitors of MEK5 binding to human MEKK3 | shares compounds with MEKK3 PB1 HTS | bead flow cytometry, Alexa488-MEK5 binding to MEKK3; active compounds read low | binding response (% of control), % at 10 µM | hit rate 1.8% among 5,900 | AID 1894;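 active = binding response below 72% of control, or above a set upper limit, though filed actives all read lower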;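 also: 100% = DMSO only wells and 0% = binding blocked by excess unlabeled MEK5; lower values mean stronger disruption of MEK5 binding to MEKK3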
Active calls of the source: *; / = no result shown; [ ] = dose if it differs, or a comment.

SMILES	MEKK2 mut-MEK5	IMP-1 inh	VIM-2 inhibitor	MEKK2wt PB1 HTS	MEKK3 PB1 HTS	MEKK2wt confirm	MEKK2mut confirm	MEKK3-MEK5 inh
COc1ccc(-n2c(=S)[nH]c3ccccc32)cc1	-1.0	-3.0	-5.1	107.0	102.0	/	/	/
O=C1c2ccccc2C(=O)N1CN(C(=O)COc1ccc(Cl)cc1Cl)c1cccc(F)c1	1.0	-2.7	0.5	105.0	139.0*	99.0	-1.0	100.0
CCOC(=O)c1ccc(NC(=S)N(CCCN2CCCC(C)C2)Cc2cccs2)cc1 (configuration not stated)	13.0	-1.8	0.2	142.0*	103.0	119.0	6.0	100.0
CCC(=O)N1N=C(c2ccc(C)cc2)CC1c1ccco1 (configuration not stated)	3.0	-1.0	4.9	108.0	107.0	/	/	/
CN(C)c1ccc(N=Cc2ccco2)cc1	5.0	-3.2	-4.3	99.0	93.0	/	/	/
CCN1C(=O)CC(N2CCC(C(=O)OC)CC2)C1=O (configuration not stated)	3.0	-1.9	-3.3	94.0	97.0	/	/	/
CSCC[C@H](NC(=O)COc1cc2c(c3oc(=O)c(C)c(C)c13)CCC(C)(C)O2)C(=O)O	6.0	-1.7	2.7	102.0	101.0	/	/	/
CN(CCO)c1ccc([N+](=O)[O-])cc1C(=O)O	2.0	-1.6	0.5	100.0	97.0	/	/	/
COc1ccc(N2C(=O)CN=C2Nc2nc(C)cc(C)n2)cc1OC	8.0	-4.3	-2.4	114.0	105.0	/	/	/
Cc1cccc(NC(=S)N/N=C/c2ccc([N+](=O)[O-])s2)c1	-7.0	-2.5	-2.3	50.0*[inhibitor]	86.0	63.0	-23.0	91.0
O=C(CSc1ccc(F)cc1)NC1CCCCC1	-84.0	1.9	0.8	1.0*[inhibitor]	2.0*[inhibitor]	106.0	5.0	107.0
CC(=O)Nc1ccc(NC(=O)c2ccco2)cc1	-6.0	-2.8	-3.3	85.0	83.0	/	/	/
S=C(NCCN1CCCCC1)Nc1ccc(Br)cc1	-5.0	1.5	1.9	89.0	88.0	/	/	/
Cc1cc(=O)oc2cc(OCC(=O)NC3CC(C)(C)NC(C)(C)C3)c(Cl)cc12	1.0	-0.5	0.6	99.0	101.0	/	/	/
COc1ccc(-c2ccccc2)c2oc(-c3ccco3)cc(=O)c12	5.0	/	/	100.0	102.0	/	/	/
COc1ccc(-c2ccnc(SCC(=O)c3ccc(OC)c(OC)c3)n2)cc1	0.0	-4.1	-2.7	103.0	132.0*	99.0	0.0	103.0
COc1ccc(/C=N/NC(=O)CCn2nc(C)cc2C)cc1O	6.0	-2.7	-3.0	103.0	100.0	/	/	/
CS(=O)(=O)Nc1ccccc1C(=O)O	1.0	0.8	0.3	102.0	102.0	/	/	/
COc1ccc(CN2CC(C(=O)NCCCN3CCCCCC3)CC2=O)cc1 (configuration not stated)	19.0	-2.5	-0.2	137.0*	103.0	119.0	37.0	104.0
CC1=CC(C)(C)N2C(=O)C3(N=C(N)NC(Nc4ccccc4)=N3)c3cc(C)cc1c32 (configuration not stated)	33.0*	-6.4	-5.0	154.0*	121.0	137.0	14.0	102.0
Cc1ccc(S(=O)(=O)N(CC(=O)Nc2cccc([N+](=O)[O-])c2)C2CCCCC2)cc1	2.0	-2.6	-0.2	109.0	104.0	/	/	/
CCCN1CCCc2ccccc21	0.0	-5.8	-1.1	99.0	98.0	/	/	/
CCc1nc(NCC(C)C)c(C#N)c2c1COC(C)(C)C2	3.0	1.1	-1.0	116.0	110.0	/	/	/
OCC[C@@H]1C[C@H](O)[C@@H](O)[C@@]2(CCc3ccccc3CO2)O1	5.0	-3.2	0.3	96.0	100.0	/	/	/
CC12CN(C(=O)c3ccc([N+](=O)[O-])cc3)CC(C)(CN(C(=O)c3ccc([N+](=O)[O-])cc3)C1)C2=O	-5.0	-2.9	-1.8	98.0	96.0	/	/	/
SMILES	MEKK2 mut-MEK5	IMP-1 inh	VIM-2 inhibitor	MEKK2wt PB1 HTS	MEKK3 PB1 HTS	MEKK2wt confirm	MEKK2mut confirm	MEKK3-MEK5 inh
CCCCOc1ccc(CSCCN)cc1Cl	41.0	-2.6	-1.8	169.0*	128.0*	108.0	3.0	97.0
CCN(CC(=O)NC1CCCCCC1)S(=O)(=O)c1ccccc1	2.0	-2.0	-2.6	98.0	106.0	/	/	/
COC(=O)c1ccc(NC(=O)CN2CCN(c3ccc(Cl)cc3)CC2)cc1	-2.0	-1.7	0.5	99.0	92.0	/	/	/
Cn1c(-c2ccc(Cl)nc2)nc2ccccc21	6.0	-3.0	-2.2	103.0	101.0	/	/	/
CN=c1scc(C)n1/N=C/c1cc(Br)c(O)c(OC)c1	3.0	-4.6	-1.1	103.0	98.0	/	/	/
CCCc1c(C)nc2ccccc2c1SCCC#N	0.0	-4.2	-2.5	93.0	60.0*[inhibitor]	95.0	0.0	98.0
COc1ccc2c(c1)c(C(=O)N/N=C/c1ccc(OC)c(OC)c1)c(C)n2C	0.0	-1.4	-2.9	108.0	152.0*	97.0	-8.0	97.0
CC(=O)N(C)c1ccc(OCC(O)Cn2c(C)nc3ccccc32)cc1 (configuration not stated)	1.0	-4.8	-7.0	115.0	135.0*	98.0	-2.0	101.0
CCOc1cccc2sc(N(CCCN(C)C)C(=O)c3ccc(C(=O)c4ccccc4)cc3)nc12	35.0*	-3.0	-2.3	161.0*	108.0	154.0	23.0	105.0
Cn1cccc1C(=O)NC(=O)CSc1nnc(C2CC2)n1-c1ccccc1	8.0	-3.8	3.5	122.0	127.0*	93.0	-4.0	95.0
CCN(CC)CC(=O)Nc1ccc2c(c1)Nc1ccccc1CC2	13.0	-2.6	-0.6	135.0*	109.0	147.0	30.0	112.0
CN1c2ccccc2-c2nc3ccccc3n2C1c1cccs1 (configuration not stated)	0.0	-4.2	-1.3	105.0	181.0*	102.0	2.0	104.0
CCNc1c(NC(=O)c2cccs2)c(=O)oc2ccccc12	-9.0	-1.7	-2.0	95.0	98.0	/	/	/
Cc1ccc(C(=O)C2CCN(S(=O)(=O)c3c(C)noc3C)CC2)cc1	-5.0	-1.3	-3.3	92.0	92.0	/	/	/
O=C(NCc1ccc(F)cc1)C1Cc2ccccc2CN1C(=O)c1ccco1 (configuration not stated)	-2.0	-3.2	-2.7	84.0	69.0*[inhibitor]	105.0	7.0	108.0
CC(C)(C)NC(=O)NC(=O)COC(=O)c1ccc2c(c1)S(=O)(=O)N=C1CCCCCN12	3.0	-2.9	-3.2	103.0	147.0*	102.0	11.0	99.0
